Columns and labels:
Assay type in all cases: functional
[1] = system: MDA-MB-231; assay: Growth inhibition of human MDA-MB-231 cells
[2] = system: MDA-MB-468; assay: Growth inhibition of human MDA-MB-468 cells assessed tumor cell growth at 10^-5 M; set-up: scale not given: the % may be the effect or the level left
Summary of the method: (§1)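 NCI 60-human-tumor-cell-line panel screen. Each compound was tested at a single concentration of 10^-5 M, and percent growth of tumor cells was recorded for each cell line. Growth inhibition was expressed from these percent-growth values.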

[3] = system: HT-29; assay: Growth inhibition of human HT-29 cells assessed tumor cell growth at 10^-5 M; set-up: scale not given: the % may be the effect or the level left; summary of the method: as §1
[4] = system: OVCAR-8; assay: Growth inhibition of human OVCAR8 cells
[5] = system: OVCAR-3; assay: Growth inhibition of human OVCAR3 cells
[6] = system: UACC-62; assay: Growth inhibition of human UACC62 cells
[7] = system: HCT-116; assay: Growth inhibition of human HCT116 cells assessed tumor cell growth at 10^-5 M; set-up: scale not given: the % may be the effect or the level left; summary of the method: as §1
[8] = system: PC-3; assay: Growth inhibition of human PC3 cells
[9] = system: DU-145; assay: Growth inhibition of human DU145 cells
[10] = system: SF-539; assay: Growth inhibition of human SF539 cells
[11] = system: SF-295; assay: Growth inhibition of human SF295 cells assessed tumor cell growth at 10^-5 M; set-up: scale not given: the % may be the effect or the level left; summary of the method: as §1
[12] = system: DU-145; assay: Growth inhibition of human DU145 cells assessed tumor cell growth at 10^-5 M; set-up: scale not given: the % may be the effect or the level left; summary of the method: as §1
[13] = system: Malme-3M; assay: Growth inhibition of human MALME-3M cells assessed tumor cell growth at 10^-5 M; set-up: scale not given: the % may be the effect or the level left; summary of the method: as §1
[14] = system: SN12C; assay: Growth inhibition of human SN12C cells assessed tumor cell growth at 10^-5 M; set-up: scale not given: the % may be the effect or the level left; summary of the method: as §1
[15] = system: U-251; assay: Growth inhibition of human U251 cells
[16] = system: HCC 2998; assay: Growth inhibition of human HCC2998 cells assessed tumor cell growth at 10^-5 M; set-up: scale not given: the % may be the effect or the level left; summary of the method: as §1
[17] = system: NCI-H460; assay: Growth inhibition of human NCI-H460 cells assessed tumor cell growth at 10^-5 M; set-up: scale not given: the % may be the effect or the level left; summary of the method: as §1
[18] = system: MCF7; assay: Growth inhibition of human MCF7 cells assessed tumor cell growth at 10^-5 M; set-up: scale not given: the % may be the effect or the level left; summary of the method: as §1
[19] = system: MDA-MB-435; assay: Growth inhibition of human MDA-MB-435 cells assessed tumor cell growth at 10^-5 M; set-up: scale not given: the % may be the effect or the level left; summary of the method: as §1
[20] = system: NCI-H226; assay: Growth inhibition of human NCI-H226 cells
[21] = system: SW-620; assay: Growth inhibition of human SW620 cells
[22] = system: SK-MEL-2; assay: Growth inhibition of human SK-MEL-2 cells
[23] = system: CCRF-CEM; assay: Growth inhibition of human CCRF-CEM cells
[24] = system: A549; assay: Growth inhibition of human A549 cells assessed tumor cell growth at 10^-5 M; set-up: scale not given: the % may be the effect or the level left; summary of the method: as §1
[25] = system: HT-29; assay: Growth inhibition of human HT-29 cells
[26] = system: MDA-MB-468; assay: Growth inhibition of human MDA-MB-468 cells
[27] = system: SR; assay: Growth inhibition of human SR cells
[28] = system: OVCAR-3; assay: Growth inhibition of human OVCAR3 cells assessed tumor cell growth at 10^-5 M; set-up: scale not given: the % may be the effect or the level left; summary of the method: as §1
[29] = system: NCI-H23; assay: Growth inhibition of human NCI-H23 cells assessed tumor cell growth at 10^-5 M; set-up: scale not given: the % may be the effect or the level left; summary of the method: as §1
[30] = system: CAKI-1; assay: Growth inhibition of human Caki1 cells assessed tumor cell growth at 10^-5 M; set-up: scale not given: the % may be the effect or the level left; summary of the method: as §1
[31] = system: PC-3; assay: Growth inhibition of human PC3 cells assessed tumor cell growth at 10^-5 M; set-up: scale not given: the % may be the effect or the level left; summary of the method: as §1
[32] = system: 786-0; assay: Growth inhibition of human 786-0 cells
[33] = system: NCI-H23; assay: Growth inhibition of human NCI-H23 cells
[34] = system: NCI-H322M; assay: Growth inhibition of human NCI-H322M cells
[35] = system: EKVX; assay: Growth inhibition of human EKVX cells
[36] = system: RXF 393; assay: Growth inhibition of human RXF393 cells assessed tumor cell growth at 10^-5 M; set-up: scale not given: the % may be the effect or the level left; summary of the method: as §1
[37] = system: A549; assay: Growth inhibition of human A549 cells
[38] = system: HCT-15; assay: Growth inhibition of human HCT15 cells
[39] = system: CCRF-CEM; assay: Growth inhibition of human CCRF-CEM cells assessed tumor cell growth at 10^-5 M; set-up: scale not given: the % may be the effect or the level left; summary of the method: as §1
[40] = system: T47D; assay: Growth inhibition of human T47D cells assessed tumor cell growth at 10^-5 M; set-up: scale not given: the % may be the effect or the level left
Summary of the method: (§2)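 Single-dose screen at 10^-5 M across the 60 human tumor cell line panel, run to NCI standards. The value is the percent growth of each cell line in the presence of compound. Compounds active at this dose moved on to five-concentration testing (10^-4 to 10^-8 M).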

[41] = system: COLO 205; assay: Growth inhibition of human COLO205 cells assessed tumor cell growth at 10^-5 M; set-up: scale not given: the % may be the effect or the level left; summary of the method: as §1
[42] = system: Malme-3M; assay: Growth inhibition of human MALME-3M cells
[43] = system: SR; assay: Growth inhibition of human SR cells assessed tumor cell growth at 10^-5 M; set-up: scale not given: the % may be the effect or the level left; summary of the method: as §2
[44] = system: MDA-MB-231; assay: Growth inhibition of human MDA-MB-231 cells assessed tumor cell growth at 10^-5 M; set-up: scale not given: the % may be the effect or the level left; summary of the method: as §1
[45] = system: NCI-H322M; assay: Growth inhibition of human NCI-H322M cells assessed tumor cell growth at 10^-5 M; set-up: scale not given: the % may be the effect or the level left; summary of the method: as §1
[46] = system: HL-60(TB); assay: Growth inhibition of human HL-60(TB) cells
[47] = system: A498; assay: Growth inhibition of human A498 cells assessed tumor cell growth at 10^-5 M; set-up: scale not given: the % may be the effect or the level left; summary of the method: as §1
[48] = system: UACC-257; assay: Growth inhibition of human UACC257 cells assessed tumor cell growth at 10^-5 M; set-up: scale not given: the % may be the effect or the level left; summary of the method: as §2
[49] = system: MOLT-4; assay: Growth inhibition of human MOLT4 cells assessed tumor cell growth at 10^-5 M; set-up: scale not given: the % may be the effect or the level left; summary of the method: as §1
[50] = system: MDA-MB-435; assay: Growth inhibition of human MDA-MB-435 cells
[51] = system: RXF 393; assay: Growth inhibition of human RXF393 cells
[52] = system: OVCAR-4; assay: Growth inhibition of human OVCAR4 cells assessed tumor cell growth at 10^-5 M; set-up: scale not given: the % may be the effect or the level left; summary of the method: as §1
[53] = system: KM12; assay: Growth inhibition of human KM12 cells assessed tumor cell growth at 10^-5 M; set-up: scale not given: the % may be the effect or the level left; summary of the method: as §1
[54] = system: SNB-19; assay: Growth inhibition of human SNB19 cells
[55] = system: HOP-62; assay: Growth inhibition of human HOP62 cells assessed tumor cell growth at 10^-5 M; set-up: scale not given: the % may be the effect or the level left; summary of the method: as §1
[56] = read-out: LC50 (the source's name)

CC1=NN(c2cccc(Cl)c2)C(=O)/C1=C\C=C\c1ccccc1
GI50 [1]: 2.2 µM | CC50 [1, 56]: > 100 µM | Activity [2]: 9.96% | Activity [3]: -29.51% | GI50 [4]: 2.6 µM | CC50 [4, 56]: > 100 µM | GI50 [5]: 2.1 µM | CC50 [5, 56]: 8.9 µM | GI50 [6]: 1.7 µM | CC50 [6, 56]: 8.5 µM | Activity [7]: -89.22% | GI50 [8]: 2.9 µM | CC50 [8, 56]: > 100 µM | GI50 [9]: 2.8 µM | CC50 [9, 56]: 53.7 µM | GI50 [10]: 2.5 µM | CC50 [10, 56]: > 100 µM | Activity [11]: 101.1% | Activity [12]: 112.48% | Activity [13]: 115.91% | Activity [14]: 0.41% | GI50 [15]: 1.7 µM | CC50 [15, 56]: 23.9 µM | Activity [16]: 30.87% | Activity [17]: 100.76% | Activity [18]: 5.42% | Activity [19]: 13.63% | GI50 [20]: 2.6 µM | CC50 [20, 56]: 64.5 µM | GI50 [21]: 1.7 µM | CC50 [21, 56]: 6.7 µM | GI50 [22]: 3.8 µM | CC50 [22, 56]: > 100 µM | GI50 [23]: 3.1 µM | CC50 [23, 56]: > 100 µM | Activity [24]: 94.48% | GI50 [25]: 2.9 µM | CC50 [25, 56]: > 100 µM | GI50 [26]: 1.6 µM | CC50 [26, 56]: 39.8 µM | GI50 [27]: 2.3 µM | CC50 [27, 56]: > 100 µM | Activity [28]: 103.59% | Activity [29]: 26.27% | Activity [30]: 52.22% | Activity [31]: 45.45% | GI50 [32]: 2.1 µM | CC50 [32, 56]: 10.2 µM | GI50 [33]: 2.3 µM | LC50 (concentration killing 50% of cells) [33]: > 100 µM | GI50 [34]: 28.1 µM | CC50 [34, 56]: > 100 µM | GI50 [35]: 3 µM | CC50 [35, 56]: > 100 µM | Activity [36]: -87.73% | GI50 [37]: 16.2 µM | CC50 [37, 56]: > 100 µM | GI50 [38]: 2.2 µM | CC50 [38, 56]: > 100 µM | Activity [39]: 2.35% | Activity [40]: 41.86% | Activity [41]: 11.57% | GI50 [42]: 2.7 µM | CC50 [42, 56]: > 100 µM | Activity [43]: 10.62% | Activity [44]: 13.67% | Activity [45]: 111.8% | GI50 [46]: 3.1 µM | CC50 [46, 56]: > 100 µM | Activity [47]: 109.76% | Activity [48]: 63.3% | Activity [49]: 28.39% | GI50 [50]: 2.5 µM | CC50 [50, 56]: > 100 µM | GI50 [51]: 2.1 µM | CC50 [51, 56]: 7.2 µM | Activity [52]: -20.79% | Activity [53]: 16.12% | GI50 [54]: 5.6 µM | CC50 [54, 56]: > 100 µM | Activity [55]: 6.78%
